Measurements reported in ChEMBL document CHEMBL4622992, “New Polyaminoisoprenyl Antibiotics Enhancers against Two Multidrug-Resistant Gram-Negative Bacteria from Enterobacter and Salmonella Species” (J Med Chem, 2020).

How the values were obtained:
Klebsiella aerogenes [1] = test: Potentiation of doxycycline-induced antibacterial activity against Enterobacter aerogenes Ea289 assessed as ratio of the doxycycline alone MIC to doxycycline MIC in presence of MIC/4 level of compound incubated for 18 hrs; type: functional
Procedure, shortened: (§1)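 Broth microdilution in MH broth, 10^5 CFU inoculum, two-fold antibiotic dilutions, with or without compound at MIC/4. MIC is the lowest concentration with no visible growth after 18 h at 37°C. Gain is antibiotic MIC alone divided by MIC with compound. MICs repeated in at least three independent experiments; up to 5% DMSO.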

Salmonella typhimurium [2] = test: Potentiation of erythromycin-induced antibacterial activity against Salmonella enterica subsp. enterica serovar Typhimurium BN10055 assessed as ratio of the erythromycin alone MIC to erythromycin MIC in presence of MIC/4 level of compound incubated for 18 hrs; type: functional; procedure, shortened: as §1
Klebsiella aerogenes [3] = test: Potentiation of erythromycin-induced antibacterial activity against Enterobacter aerogenes Ea289 assessed as ratio of the erythromycin alone MIC to erythromycin MIC in presence of MIC/4 level of compound incubated for 18 hrs
Klebsiella aerogenes [4] = test: Potentiation of nalidixic acid-induced antibacterial activity against Enterobacter aerogenes Ea289 assessed as ratio of the nalidixic acid alone MIC to nalidixic acid MIC in presence of MIC/4 level of compound incubated for 18 hrs
Klebsiella aerogenes [5] = test: Potentiation of chloramphenicol-induced antibacterial activity against Enterobacter aerogenes Ea289 assessed as ratio of the chloramphenicol alone MIC to […] in presence of MIC/4 level of compound incubated for 18 hrs; type: functional; procedure, shortened: as §1
[6] = Toxicity in CHO cells assessed as reduction in cell viability incubated for 24 hrs by WST1 assay; type: cell-based; conditions: Chinese hamster (Cricetulus griseus)
Procedure, shortened: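 CHO-K1 cells in McCoy's 5A with 10% FCS, exposed in triplicate to 30–1200 μM compound for 24 h at 37°C. After PBS washes, 30 min in medium with 10% WST-1; absorbance at 450 nm. IC50 is the concentration giving 50% loss of viable cells.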

Salmonella typhimurium [7] = test: Potentiation of nalidixic acid-induced antibacterial activity against Salmonella enterica subsp. enterica serovar Typhimurium BN10055 assessed as ratio of the nalidixic acid alone MIC to […] in presence of MIC/4 level of compound incubated for 18 hrs; type: functional; procedure, shortened: as §1
Salmonella typhimurium [8] = test: Potentiation of doxycycline-induced antibacterial activity against Salmonella enterica subsp. enterica serovar Typhimurium BN10055 assessed as ratio of the doxycycline alone MIC to doxycycline MIC in presence of MIC/4 level of compound incubated for 18 hrs; type: functional; procedure, shortened: as §1
Salmonella typhimurium [9] = test: Potentiation of chloramphenicol-induced antibacterial activity against Salmonella enterica subsp. enterica serovar Typhimurium BN10055 assessed as ratio of the chloramphenicol alone MIC to […] in presence of MIC/4 level of compound incubated for 18 hrs; type: functional; procedure, shortened: as §1
Klebsiella aerogenes [10] = test: Potentiation of chloramphenicol-induced antibacterial activity against Enterobacter aerogenes Ea289 assessed as efficiency index by measuring sum of gain factor for each test compound reported for chloramphenicol/nalidixic acid/doxycycline/erythromycin and divided by concentration of test compound; type: functional; conditions: pooled result: one value given for 2 cell lines, strains, targets or settings
Procedure, shortened: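 Gain factors (antibiotic MIC alone / MIC with compound at MIC/4; broth dilution, 18 h, 37°C) for erythromycin, doxycycline, nalidixic acid and chloramphenicol are summed, then divided by the compound concentration used in the assay.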

[11] = Toxicity index, ratio of IC50 for toxicity in CHO cells to concentration of test compound causing at least 8 times decrease of MIC of almost 3 antibiotics (chloramphenicol/nalidixic acid/doxycycline/erythromycin ) against Enterobacter aerogenes Ea289; type: cell-based; conditions: hamster, pooled result: one value given for 2 cell lines, strains, targets or settings

| SMILES | Ratio (Klebsiella aerogenes [1]) | Ratio (Salmonella typhimurium [2]) | Ratio (Klebsiella aerogenes [3]) | Ratio (Klebsiella aerogenes [4]) | Ratio (Klebsiella aerogenes [5]) | IC50 at 24 h [6] | Ratio (Salmonella typhimurium [7]) | Ratio (Salmonella typhimurium [8]) | Ratio (Salmonella typhimurium [9]) | Activity_index (Klebsiella aerogenes [10]) | selectivity ratio [11] |
| --- | --- | --- | --- | --- | --- | --- | --- | --- | --- | --- | --- |
| CC(C)=CCC/C(C)=C\CCC(C)=CCNCCCCN | 64 | 4 | 256 | 16 | 16 | 18.1 µM | 64 | 16 | 8 |  |  |
| CC(C)=CCCC(C)=CCNCCCN1CCCC1=O | 2 | 1 | 2 | 1 | 1 | > 150 µM | 1 | 1 | 1 |  |  |
| CC(C)=CCCC(C)=CCNCCN | 32 | 1 | 4 | 4 | 4 | 36.2 µM | 16 | 16 | 8 |  |  |
| CC(C)=CCC/C(C)=C\CCC(C)=CCNCCN | 8 | 32 | 128 | 8 | 4 | 32.3 µM | 64 | 32 | 8 |  |  |
| CCN(CC)CCCNCCCNCC=C(C)CCC=C(C)C | 32 | 8 | 32 | 8 | 16 | 30.9 µM | 64 | 32 | 16 | 1.66 | 1.98 |
| CC(C)=CCCC(C)=CCNCCCN | 16 |  | 32 | 8 | 8 | > 150 µM | 32 | 16 | 8 |  |  |
| CC(C)=CCC/C(C)=C\CCC(C)=CCNCCCNCCCCNCCCN | 16 |  | 8 | 32 | 16 | 143 µM | 64 | 8 | 32 | 1.61 | 9.15 |
| CC(C)=CCC/C(C)=C\CCC(C)=CCNCCCN1CCOCC1 | 32 | 4 | 16 | 8 | 8 | 57.6 µM | 32 | 16 | 8 |  |  |
| CC(C)=CCC/C(C)=C\CCC(C)=CCNCCCNCCCN | 32 | 8 | 64 | 8 | 8 | 30.2 µM | 64 | 32 | 8 | 3.58 | 3.86 |
| CC(C)=CCC/C(C)=C\CCC(C)=CCNCCCN(C)CCCN | 64 | 8 | 128 | 32 | 8 | 10.5 µM | 128 | 64 | 16 | 7.17 | 1.34 |
| CC(C)=CCC/C(C)=C\CCC(C)=CCNCCCCCN | 64 | 2 | 32 | 8 | 16 | 38.4 µM | 16 | 16 | 8 |  |  |
| CC(C)=CCCC(C)=CCNCCCN1CCCC1 | 2 | 1 | 1 | 2 | 1 | > 150 µM | 4 | 2 | 2 |  |  |
| CC(C)=CCCC(C)=CCNCCCN(C)CCCN | 16 |  | 32 | 8 | 16 | > 150 µM | 32 | 16 | 16 | 0.01 | 0.06 |
| CC(C)=CCCC(C)=CCNCCCN1CCOCC1 | 2 | 1 | 1 | 1 | 1 | > 150 µM | 1 | 2 | 2 |  |  |
| CC(C)=CCC/C(C)=C\CCC(C)=CCNCCCN1CCN(CCCN)CC1 | 128 | 4 | 128 | 32 | 8 | 33.8 µM | 64 | 32 | 8 |  |  |
| CC(C)=CCC/C(C)=C\CCC(C)=CCNCCCOCCCCOCCCN | 8 | 4 | 2 | 2 | 4 | > 150 µM | 16 | 8 | 4 |  |  |
| CC(C)=CCC/C(C)=C\CCC(C)=CCNCCCN | 64 | 64 | 256 | 16 | 16 | 32.1 µM | 128 | 32 | 32 |  |  |
| CC(C)=CCC/C(C)=C\CCC(C)=CCNCCCN1CCCC1 | 32 | 16 | 64 | 16 | 16 | 85.3 µM | 128 | 32 | 16 |  |  |
